Reference: PMC9007260 (Russian Journal of Organic Chemistry, 2022)
Marks after values point to notes of the source that are not given here.

How the values were obtained:
[1] = system: coagulation in hemostasis; assay: Anticoagulant activity, activated partial thromboplastin time; assay type: biochemical; conditions: value (range), n = 6
Summary of the method: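 APTT was measured turbidimetrically on a hemocoagulometer using centrifuged citrated blood. Change is given as percent of control with a range in parentheses, n = 6. Significance was tested against control and reference drugs at p ≤ 0.05 or p ≤ 0.001.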

[2] = system: collagen-induced platelet aggregation; assay: Collagen-induced platelet aggregation; assay type: cell-based
Summary of the method: (§1)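 Citrated blood was centrifuged, and platelet aggregation was recorded on an aggregometer using a published method. Collagen induced the latent period; ADP induced maximum amplitude and aggregation rate. Changes are given as percent of control, n = 6. Significance was tested against control and reference drugs at p ≤ 0.05 or p ≤ 0.001.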

[3] = system: ADP-induced platelet aggregation; assay: ADP-induced platelet aggregation; assay type: cell-based; conditions: pro-aggregation activity versus etamsylate
Summary of the method: as §1

| Molecule | APTT (activated partial thromboplastin time) [1] | Effect on latent period (in words) [2] | Platelet aggregation activity relative to etamsylate [3] |
| --- | --- | --- | --- |
| CC(=O)Oc1ccccc1C(=O)O [Acetylsalicylic acid, reference compound] | +1.1 (0.5–1.9)^e percent of control |  |  |
| C[N+](C)(C)CC(=O)NN=C1C(=O)N(CCn2cnc3c(N)ncnc32)c2ccccc21.[Cl-] [Compound 3a, 2-(2-{1-[2-(6-Amino-9H-purin-9-yl)ethyl]-2-oxo-2,3-dihydro-1H-indol-3-ylidene}hydrazinyl)-N,N,N-trimethyl-2-oxoethan-1-aminium chloride] | +3.7 (2.9–5.4)^e percent of control |  |  |
| Cc1ccc2c(c1)C(=NNC(=O)C[N+](C)(C)C)C(=O)N2CCn1cnc2c(N)ncnc21.[Cl-] [Compound 3b, 2-(2-{1-[2-(6-Amino-9H-purin-9-yl)ethyl]-5-methyl-2-oxo-2,3-dihydro-1H-indol-3-ylidene}hydrazinyl)-N,N,N-trimethyl-2-oxoethan-1-aminium chloride] | +6.5 (4.9–8.3)^c,e percent of control |  |  |
| CCc1ccc2c(c1)C(=NNC(=O)C[n+]1ccccc1)C(=O)N2CCn1cnc2c(N)ncnc21.[Cl-] [Compound 3c, 1-[2-(2-{1-[2-(6-Amino-9H-purin-9-yl)ethyl]-5-ethyl-2-oxo-2,3-dihydro-1H-indol-3-ylidene}hydrazinyl)-2-oxoethyl]pyridinium chloride] | +5.3 (4.1–9.6)^c,e percent of control |  |  |
| Cc1ccc2c(c1)C(=NNC(=O)C[n+]1cccc(C)c1C)C(=O)N2CCn1cnc2c(N)ncnc21.[Br-] [Compound 3d, 1-[2-(2-{1-[2-(6-Amino-9H-purin-9-yl)ethyl]-5-methyl-2-oxo-2,3-dihydro-1H-indol-3-ylidene}hydrazinyl)-2-oxoethyl]-2,3-dimethylpyridinium bromide] | +2.5 (1.8–4.3)^e percent of control |  |  |
| Cn1c(=O)c2c(ncn2CCN2C(=O)C(=NNC(=O)C[N+](C)(C)C)c3ccccc32)n(C)c1=O.[Cl-] [Compound 4a, 2-[2-(1-{2-[1,3-Dimethyl-2,6-dioxo-2,3-dihydro-1H-purin-7(6H)-yl]ethyl}-2-oxo-2,3-dihydro-1H-indol-3-ylidene)hydrazinyl]-N,N,N-trimethyl-2-oxoethan-1-aminium chloride] | +8.4 (7.3–10.4)^c,e percent of control |  |  |
| Cc1ccc2c(c1)C(=NNC(=O)C[N+](C)(C)C)C(=O)N2CCn1cnc2c1c(=O)n(C)c(=O)n2C.[Cl-] [Compound 4b, 2-[2-(1-{2-[1,3-Dimethyl-2,6-dioxo-2,3-dihydro-1H-purin-7(6H)-yl]ethyl}-5-methyl-2-oxo-2,3-dihydro-1H-indol-3-ylidene)hydrazinyl]-N,N,N-trimethyl-2-oxoethan-1-aminium chloride] | +7.3 (5.6–9.4)^c,e percent of control | without affecting the latent period | more than twofold |
| Sodium heparin [reference compound] | +20.3 (19.7–21.4)^d percent of control |  |  |
